According to ChEMBL document CHEMBL1155133, “Synthesis, cytotoxicity, and antioxidative activity of minor prenylated chalcones from Humulus lupulus” (J Nat Prod, 2008):

Tests used:
[1] = test system: HeLa; assay: Cytotoxicity against human HeLa cells by MTT assay after 72 hrs; format: functional, cell-based
Method in brief: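 HeLa (ATCC […]) cells grown in MEM with 10% FCS and 2 mM L-glutamine at 37 °C, 5% CO2. MTT colorimetric read-out at 560 nm. Eight concentrations tested in duplicate, with experiments repeated three times. IC50 reported as mean ± SD.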

[2] = Antioxidant activity assessed as trolox equivalents at 0.1 to 1 uM by ORAC-fluorescein assay; format: functional
Method in brief: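 Fluorescein probe at 300 nM final in 75 mM phosphate buffer, pH 7.4. Samples at five concentrations (0.1-1.0 µM) preincubated with probe at 37 °C for 15 min. AAPH (12 mM final) then added. Fluorescence (ex 485/em 536 nm) read every minute for 80 min at 37 °C. Quadruplicates, ≥4 independent assays. AUC converted to Trolox equivalents (mean ± SD) using a 1-8 µM Trolox curve run in each assay.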

[3] = Antioxidant activity assessed as trolox equivalents at 0.2 to 0.6 uM by ORAC-fluorescein assay; format: functional
[4] = Antioxidant activity assessed as trolox equivalents at 0.4 to 1.3 uM by ORAC-fluorescein assay; format: functional
[5] = Antioxidant activity assessed as trolox equivalents at 0.2 to 1 uM by ORAC-fluorescein assay; format: functional

| Compound | IC50 [1] [µM] | Activity [2] | other results |
| --- | --- | --- | --- |
| COc1cc(O)c(C/C=C(\C)CCC=C(C)C)c(O)c1C(=O)/C=C/c1ccc(O)cc1 | 8.2 | 3.4 |  |
| COc1cc(O)c(C(=O)/C=C/c2ccc(O)cc2)c(OC)c1 [FLAVOKAWAIN C] | 19.2 | 4 |  |
| O=c1c(O)c(-c2ccc(O)c(O)c2)oc2cc(O)cc(O)c12 |  |  | Activity [3]: 10.5 |
| COc1cc(/C=C/C(=O)O)ccc1O |  |  | Activity [4]: 4.4 |
| COc1cc2c(c(O)c1C(=O)/C=C/c1ccc(O)cc1)CCC(C)(C)O2 | 15.4 | 1.7 |  |
| CC(C)=CCC/C(C)=C/Cc1c(O)cc(O)c(C(=O)/C=C/c2ccc(O)cc2)c1O | 18.2 | 2.3 |  |
| COc1cc2c(c(O)c1C(=O)/C=C/c1ccc(O)cc1)C=CC(C)(C)O2 [XANTHOHUMOL C] | 12.5 | 1.8 |  |
| COc1cc(O)c(CC=C(C)C)c(O)c1C(=O)/C=C/c1ccc(O)cc1 |  | 2.3 |  |
| COc1cc(O)c(CCC(C)(C)O)c(O)c1C(=O)/C=C/c1ccc(O)cc1 [XANTHOHUMOL H] | 9.2 | 4.8 |  |
| COc1cc(OC)c(C(=O)/C=C/c2ccc(O)cc2)c(O)c1C | 12.2 | 2.1 |  |
| COc1c(CC=C(C)C)c(O)c(CC=C(C)C)c(O)c1C(=O)/C=C/c1ccc(O)cc1 | 9.7 | 1.9 |  |
| COc1c(CC=C(C)C)c(O)cc(O)c1C(=O)/C=C/c1ccc(O)cc1 | 10.4 | 5.2 |  |
| O=C(O)/C=C/c1ccc(O)c(O)c1 |  |  | Activity [5]: 6.6 |
